Assay results: ChEMBL document CHEMBL1799919, “Design, synthesis, biological evaluation, and structure-activity relationships of substituted phenyl 4-(2-oxoimidazolidin-1-yl)benzenesulfonates as new tubulin inhibitors mimicking combretastatin A-4” (J Med Chem, 2011)
Active and inactive are the calls of the source. The calls are words filed in the database; no cut-off is given here.

Assays:
[1] = test system: HT-1080; experiment: Antivasculogenic activity against human HT1080 cells xenografted in chicken chorioallantoic membrane assessed as inhibition of tumor growth at 3 ug per egg, iv measured on day 14 by CAM assay; type: functional
[2] = test system: CHO-VV 3-2; experiment: Antiproliferative activity against colchicine- and vinblastine-resistant CHO-VV 3-2 cells after 48 hrs by sulforhodamine B assay; details: Cricetulus griseus, CHO-VV 3-2, 48 h
[3] = test system: CHO; experiment: Antiproliferative activity against CHO cells after 48 hrs by sulforhodamine B assay; type: functional, cell-based; details: Cricetulus griseus
[4] = Antiproliferative activity against mouse B16F0 cells after 48 hrs by sulforhodamine B assay; type: functional, cell-based; details: B16F0, 48 h
[5] = test system: M21; experiment: Cell cycle arrest in human M21 cells assessed as accumulation at G0/G1 phase at 5 times IC50 after 24 hrs using propidium iodide staining by flow cytometric analysis (reference value: 61%); type: functional
[6] = test system: M21; experiment: Cell cycle arrest in human M21 cells assessed as accumulation at G2/M phase at 5 times IC50 after 24 hrs using propidium iodide staining by flow cytometric analysis (reference value: 9%); type: functional
[7] = test system: M21; experiment: Disruption of cytoskeleton microtubule structure of human M21 cells at 5 times IC50 after 16 hrs by indirect immunofluorescence assay; type: functional, cell-based
How it was run: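 Fixed in 3.7% formaldehyde, permeabilized with saponin, and stained with anti-β-tubulin (TUB 2.1), Alexa-488 secondary and DAPI. Microtubule structure scored by fluorescence microscopy.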

[8] = test system: MDA-MB-231; experiment: Displacement of N,N'-ethylenebis(iodoacetamide) from colchicine-binding site of beta-tubulin in human MDA-MB-231 cells at 1000 times IC50 preincubated for after 2 hrs before N,N'-ethylenebis(iodoacetamide) addition measured after 1.5 hrs by chemiluminescence assay; type: cell-based
How it was run: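 EBI (100 μM final) added for 1.5 h at 37 °C; controls received 0.5% DMSO. Lysates (20 μg protein) run on 10% SDS-PAGE and blotted with anti-β-tubulin (TUB 2.1). β-tubulin–EBI adduct band detected by ECL.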

[9] = test system: CHO-TAX 5-6; experiment: Resistant ratio of IC50 for paclitaxel-resistant CHO-TAX 5-6 cells to IC50 for CHO cells; type: functional, Cricetulus griseus
How it was run: (§1)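 Ratio of the IC50 in the resistant line (CEM-VLB, CHO-TAX 5-6 or CHO-VV 3-2) to the IC50 in its parental line (CEM or CHO).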

[10] = test system: HT-29; experiment: Antiproliferative activity against human HT-29 cells after 48 hrs by sulforhodamine B assay; type: functional, cell-based; details: HT-29, 48 h
[11] = test system: K562; experiment: Antiproliferative activity against human K562 cells after 48 hrs by sulforhodamine B assay; type: functional, cell-based; details: K562, 48 h
[12] = test system: CCRF-CEM; experiment: Antiproliferative activity against human CEM cells after 48 hrs by sulforhodamine B assay; type: functional, cell-based
[13] = Antiproliferative activity against multidrug-resistant human CEM/VLB cells after 48 hrs by sulforhodamine B assay; type: functional
[14] = test system: M21; experiment: Cell cycle arrest in human M21 cells assessed as accumulation at S phase at 5 times IC50 after 24 hrs using propidium iodide staining by flow cytometric analysis (reference value: 30%); type: functional
[15] = test system: CEM-VLB; experiment: Resistant ratio of IC50 for multidrug-resistant human CEM-VLB cells to IC50 for human CEM cells; type: functional; how it was run: as §1
[16] = test system: HT-1080; experiment: Antiproliferative activity against human HT1080 cells after 48 hrs by sulforhodamine B assay; type: functional, cell-based; details: HT-1080, 48 h
[17] = test system: MDA-MB-231; experiment: Antiproliferative activity against human MDA-MB-231 cells after 48 hrs by sulforhodamine B assay; type: functional, cell-based; details: MDA-MB-231, 48 h
[18] = test system: L1210; experiment: Antiproliferative activity against mouse L1210 cells after 48 hrs by sulforhodamine B assay; type: functional, cell-based; details: L1210, 48 h
[19] = test system: CHO-TAX 5-6; experiment: Antiproliferative activity against paclitaxel-resistant CHO-TAX 5-6 cells after 48 hrs by sulforhodamine B assay; type: functional, cell-based; details: Cricetulus griseus, CHO-TAX 5-6, 48 h
[20] = Antiproliferative activity against mouse P388D1 cells after 48 hrs by sulforhodamine B assay; type: functional, cell-based; details: P388D1, 48 h
[21] = test system: SK-OV-3; experiment: Antiproliferative activity against human SKOV3 cells after 48 hrs by sulforhodamine B assay; type: functional, cell-based; details: SK-OV-3, 48 h
[22] = Toxicity against fertilized chicken embryo assessed as mortality at 3 ug per egg, iv by CAM assay; type: organism-based, Gallus gallus; details: in vivo, read-out: Activity
How it was run: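 Fertilized chicken eggs incubated 10 days with automatic turning, then static. HT-1080 cells (3.5 × 10^5 cells/egg) grafted onto exposed CAM. On day 11, drug in DMSO diluted into cremophor/ethanol/PBS (6.25/6.25/87.5 v/v) excipient, DMSO below 0.5%, 100 μL injected iv into 10-12 eggs. Eggs incubated to day 17, dead embryos counted. Untreated eggs used for normalization. Two independent experiments, at least 10 eggs each.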

[23] = test system: M21; experiment: Antiproliferative activity against human M21 cells after 48 hrs by sulforhodamine B assay; type: functional, cell-based; details: M21, 48 h
[24] = test system: DU-145; experiment: Antiproliferative activity against human DU145 cells after 48 hrs by sulforhodamine B assay; type: functional, cell-based; details: DU-145, 48 h
[25] = test system: MCF7; experiment: Antiproliferative activity against human MCF7 cells after 48 hrs by sulforhodamine B assay; type: functional, cell-based; details: MCF7, 48 h

Compound	IC50 [10] [nM]	IC50 [25] [nM]	Activity [5] [%]	Activity [6] [%]	Activity [7]	inhibition [8]	Activity [14] [%]	IC50 [23] [nM]	other results
Cc1ccc(C)c(OS(=O)(=O)c2ccc(N3CCNC3=O)cc2)c1	10	14	3	77	Active	Active	20	8.5	Activity [1]: Active; IC50 [2]: 21 nM; IC50 [3]: 18 nM; IC50 [4]: 49 nM; Ratio IC50 [9]: 0.78; IC50 [11]: 18 nM; IC50 [12]: 19 nM; IC50 [13]: 23 nM; Ratio IC50 [15]: 1.2; IC50 [16]: 24 nM; IC50 [17]: 69 nM; IC50 [18]: 21 nM; IC50 [19]: 14 nM; IC50 [20]: 19 nM; IC50 [21]: 29 nM; mortality [22]: 13%; IC50 [24]: 57 nM
COc1cc2c(c(OC)c1OC)-c1ccc(OC)c(=O)cc1[C@@H](NC(C)=O)CC2 [COLCHICINE]	–	–	–	–	–	–	–	–	IC50 [2]: 620 nM; IC50 [3]: 220 nM; IC50 [4]: 13 nM; IC50 [11]: 6.8 nM; IC50 [12]: 7.9 nM; IC50 [13]: 360 nM; IC50 [16]: 1.1 nM; IC50 [17]: 2.9 nM; IC50 [18]: 6.9 nM; IC50 [19]: 140 nM; IC50 [20]: 28 nM; IC50 [21]: 2.1 nM
O=C1NCCN1c1ccc(S(=O)(=O)Oc2cccc(Cl)c2)cc1	15	13	2	79	Active	Active	19	9.2	Activity [1]: 46%; IC50 [2]: 20 nM; IC50 [3]: 18 nM; IC50 [4]: 46 nM; Ratio IC50 [9]: 0.52; IC50 [11]: 16 nM; IC50 [12]: 17 nM; IC50 [13]: 20 nM; Ratio IC50 [15]: 1.2; IC50 [16]: 19 nM; IC50 [17]: 45 nM; IC50 [18]: 17 nM; IC50 [19]: 9.3 nM; IC50 [20]: 19 nM; IC50 [21]: 22 nM; mortality [22]: 0%; IC50 [24]: 58 nM
CC[C@]1(O)C[C@@H]2CN(CCc3c([nH]c4ccccc34)[C@@](C(=O)OC)(c3cc4c(cc3OC)N(C)[C@H]3[C@@](O)(C(=O)OC)[C@H](OC(C)=O)[C@]5(CC)C=CCN6CC[C@]43[C@@H]65)C2)C1 [VINBLASTINE]	–	–	–	–	–	–	–	–	IC50 [2]: 66 nM; IC50 [3]: 17 nM; IC50 [4]: 0.099 nM; Ratio IC50 [9]: 0.41; IC50 [11]: 0.36 nM; IC50 [12]: 0.38 nM; IC50 [13]: 600 nM; Ratio IC50 [15]: 1579; IC50 [16]: 0.099 nM; IC50 [17]: 0.12 nM; IC50 [18]: 0.16 nM; IC50 [19]: 6.9 nM; IC50 [20]: 1.8 nM; IC50 [21]: 0.039 nM; IC50 [24]: 0.063 nM
O=C1NCCN1c1ccc(S(=O)(=O)Oc2ccccc2I)cc1	55	71	4	71	Active	Active	25	40	–
CC(=O)O[C@H]1C(=O)[C@@]2(C)[C@H]([C@H](OC(=O)c3ccccc3)[C@]3(O)C[C@H](OC(=O)[C@H](O)[C@@H](NC(=O)c4ccccc4)c4ccccc4)C(C)=C1C3(C)C)[C@]1(OC(C)=O)CO[C@@H]1C[C@@H]2O [PACLITAXEL]	–	–	–	–	–	–	–	–	IC50 [2]: 140 nM; IC50 [3]: 170 nM; IC50 [4]: 28 nM; IC50 [11]: 0.71 nM; IC50 [12]: 0.27 nM; IC50 [16]: 0.15 nM; IC50 [18]: 0.4 nM; IC50 [19]: 520 nM; IC50 [20]: 35 nM; IC50 [21]: 2.6 nM; IC50 [24]: 1.3 nM
O=C1NCCN1c1ccc(S(=O)(=O)Oc2ccccc2Cl)cc1	66	73	2	83	Active	Active	15	45	–
CCc1ccccc1OS(=O)(=O)c1ccc(N2CCNC2=O)cc1	61	87	0	100	Active	Active	0	52	–
O=C1NCCN1c1ccc(S(=O)(=O)Oc2cccc([N+](=O)[O-])c2)cc1	100	60	56	31	Active	Active	13	48	–
O=C1NCCN1c1ccc(S(=O)(=O)Oc2ccc(Cl)cc2)cc1	87	88	0	100	Active	Active	0	58	–
CCCc1ccc(OS(=O)(=O)c2ccc(N3CCNC3=O)cc2)cc1	77	110	1	81	Active	Active	18	59	–
Cc1ccc(OS(=O)(=O)c2ccc(N3CCNC3=O)cc2)c(C)c1	51	50	0	100	Active	Active	0	39	–
O=C1NCCN1c1ccc(S(=O)(=O)Oc2cc(F)c(F)c(F)c2)cc1	73	91	4	65	Active	Active	31	43	–

Continued by falling IC50 [10], values first:

IC50 [10] [nM]	IC50 [25] [nM]	Compound	Activity [5] [%]	Activity [6] [%]	Activity [7]	inhibition [8]	Activity [14] [%]	IC50 [23] [nM]	other results
42	66	Cc1cc(C)c(OS(=O)(=O)c2ccc(N3CCNC3=O)cc2)cc1C	1	79	Active	Active	20	41	–
41	55	O=C1NCCN1c1ccc(S(=O)(=O)Oc2ccc(F)cc2F)cc1	2	72	Active	Active	26	35	–
36	47	O=C1NCCN1c1ccc(S(=O)(=O)Oc2cc(F)cc(F)c2)cc1	12	59	Active	Active	29	15	–
34	51	CCCc1cccc(OS(=O)(=O)c2ccc(N3CCNC3=O)cc2)c1	2	73	Active	Active	25	27	–
30	30	O=C1NCCN1c1ccc(S(=O)(=O)Oc2cc(Cl)c(Cl)cc2Cl)cc1	1	99	Active	Active	0	31	–
29	34	COc1cccc(OS(=O)(=O)c2ccc(N3CCNC3=O)cc2)c1	1	98	Active	Active	1	24	–
